Screens (PubChem BioAssay)
PAX8 inh HTS – inhibitors of PAX8-driven TPO luciferase reporter, primary screen, RMG-I cells, single concentration; SteadyGlo, 24 h; inhibition, % at 12.6 µM; actives 1.2% (n = 360,000);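 active = mean replicate inhibition at least 60% with every replicate also reaching 60%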;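 note: luciferase light reporting Pax8 driven TPO promoter activity; plate controls were median of neutral control wells for no effect and mitoxantrone controls for full effect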
PfHsp90 set2 – growth inhibition of PfHsp90-expressing yeast, primary screen, antimalarial PfHsp90 inhibitor project, S. cerevisiae, BacTiter-Glo luminescence, single point, set 2. BacTiter-Glo ATP, 48 h; yeast lacking PDR1 and PDR3 efflux regulators. inhibition, % at 9.4 µM. actives 0.32% (n = 310,000);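 active = every replicate shows inhibition above about 80%, whatever the replicate mean, limit read from the data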;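 note: 0% = DMSO neutral controls and 100% = 20 µM radicicol positive controls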
Rtt109 Vps75 – inhibitors of C. albicans Rtt109/Vps75 HAT, primary screen, biochemical, ThioGlo CoA-SH fluorescence, plate reader. purified Rtt109/Vps75, 4 h. inhibition, % at 34.9 µM. actives 0.16% (n = 330,000);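 active = inhibition of at least 50% in every replicate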
Glyco luc inh – increase of ERlucT glycosylation luciferase signal, primary screen, N-linked glycosylation inhibitor project, D54 ERlucT cells, luminescence, set 2. D54 ERlucT glycosylation luciferase reporter, 24 h; percent of 100 nM tunicamycin response. reporter increase, % at 12.5 µM. actives 0.23% (n = 360,000). AID 588692, 2011;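 active = mean luciferase reporter signal, scaled so untreated is 0 and the glycosylation-blocking control 100, at or above a set limit in every replicate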;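 note: luciferase carries N-glycosylation sites so blocking glycosylation raises the light; 0% = median of neutral control wells and 100% = median of 100 nM tunicamycin wells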
Env fusion inh – inhibitors of HIV-1 Env-driven cell-cell fusion, primary screen, HeLa-JRFL effector, CEM21 target cells, luciferase | inhibition, % at 12.3 µM | actives 1.1% (n = 360,000);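 active = mean replicate inhibition score of at least 50 and every replicate individually at or above 50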;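 note: 0% = plate neutral controls and 100% = maraviroc near 300 nM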
Arr AP2 block – inhibitors of beta-arrestin/AP2 binding, primary screen, biochemical, GPCR trafficking, flow cytometry | inhibition, % at 10 µM | beta-arrestin 1 C-terminal peptide binding to AP2 beta2-adaptin appendage (human) | FITC-arrestin peptide / GST-AP2 beads; AP2 beta2 appendage carries R879A mutation | actives 0.31% (n = 340,000) | AID 504490, 2011;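 active = inhibition above a set limit, near 3 SD of compounds lacking own fluorescence, cut at about 54% in these data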;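 note: plate controls were DMSO wells for no effect and 5 µM unlabelled arrestin peptide for full effect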
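Material – GST-tagged AP2 beta2-adaptin appendage (R879A) on 4 µm glutathione beads · Probe or stimulus – fluorescein-tagged arrestin peptide at 50 nM final · Timing – 12 min plus 1 h, RT · Detection – bead flow cytometry, FITC channel · Read-out basis – inhibition as reduced fluorescein signal on beads, percent · Medium – PBS plus Tween 20 (0.05%) and BSA (0.1%)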
Arr AP2 CP1 – inhibitors of arrestin peptide binding to AP2, confirmation, biochemical, cherry pick 1, flow cytometry beads; shares compounds with Arr AP2 block; GST-AP2 beads, FITC arrestin peptide binding; GST-fused beta2-adaptin appendage, R879A mutant; inhibition, % at 10 µM; actives 2% (n = 1,300); AID 504908, 2011;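 active = inhibition above a set limit, roughly 3 SD of non-fluorescent compound noise, cut at about 38% in these data; inactive = inhibition at or below that limit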;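 note: loss of bead fluorescence from 50 nM FITC arrestin peptide bound to appendage; 0% = negative control wells and 100% = excess unlabelled arrestin peptide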
GST-FITC bead – GST-fluorescein capture on glutathione beads, confirmation, artefact control for arrestin-AP2 inhibitor project, biochemical, cherry pick 1, flow cytometry. shares compounds with Arr AP2 block. GST-fluorescein binding to GSH beads, fluorescence, counter-screen. inhibition, % at 10 µM. actives 2% (n = 1,300). AID 588338, 2011;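 active = inhibition above 50%, about 3 SD of the inhibition seen with non-fluorescent compounds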;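 note: fluorescein maleimide labelled GST captured on 4 micron glutathione beads; higher means more loss of bead fluorescence from quenching or blocked binding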
Numbers without * were called inactive; [ ] = remark or other dose. Most compounds without a hit are left out; they make up all but 2.3% or so of the library.

What do the screens show for `Cc1cc(NC(=O)c2ccc(N3CCCC3)c([N+](=O)[O-])c2)no1`?
PAX8 inh HTS: -14; PfHsp90 set2: -2; Rtt109 Vps75: 0; Glyco luc inh: -1; Env fusion inh: -3; Arr AP2 block: 98*; Arr AP2 CP1: -3; GST-FITC bead: 23

How did Cc1cccc(OC(C)C(=O)Nc2ccc3c(c2)OCCO3)c1 (stereo not drawn) do in these assays?
PAX8 inh HTS: 5; PfHsp90 set2: -25; Rtt109 Vps75: -4; Glyco luc inh: 2; Arr AP2 block: -13; Arr AP2 CP1: -3; GST-FITC bead: -11

Results for COc1ccc(CCN2C(=O)CS/C2=N\NC(=O)c2ccc(C(C)(C)C)cc2)cc1OC ?
PAX8 inh HTS: 26; PfHsp90 set2: 1; Rtt109 Vps75: -9; Glyco luc inh: 6; Env fusion inh: 24; Arr AP2 block: 62*; Arr AP2 CP1: 5; GST-FITC bead: -1

What do the screens show for `COCCn1c(SCC(=O)Nc2ccc(S(=O)(=O)N(C)C)cc2)nc2ccccc21`?
PfHsp90 set2: 8; Rtt109 Vps75: -4; Glyco luc inh: -2; Arr AP2 block: 57*; Arr AP2 CP1: 0; GST-FITC bead: -12

Results for Cc1cc(C)nc(NC(=NCCc2c[nH]c3ccccc23)NC(=O)c2ccco2)n1 ?
PfHsp90 set2: -31; Rtt109 Vps75: -3; Glyco luc inh: -4; Arr AP2 block: 83*; Arr AP2 CP1: -17; GST-FITC bead: 1

What do the screens show for `CC(=O)Nc1ccc(S(=O)(=O)NC(C(=O)O)C(C)O)cc1` (stereo not drawn)?
PAX8 inh HTS: -6; PfHsp90 set2: -21; Rtt109 Vps75: 7; Glyco luc inh: 0; Env fusion inh: 3; Arr AP2 block: 54*; Arr AP2 CP1: -19; GST-FITC bead: -12

How did Cc1occc1C(=O)NCc1cccs1 do in these assays?
PfHsp90 set2: -7; Rtt109 Vps75: -8; Glyco luc inh: 2; Arr AP2 block: 78*; Arr AP2 CP1: 9; GST-FITC bead: 0

How did CC(=O)CC(=O)Nc1ccccc1NC(C)=O do in these assays?
PAX8 inh HTS: 11; PfHsp90 set2: 0; Rtt109 Vps75: -9; Glyco luc inh: -2; Env fusion inh: -17; Arr AP2 block: 20; Arr AP2 CP1: -4; GST-FITC bead: -5

What do the screens show for `CC(C)CC#Cc1ccc2c(c1)O[C@H](CN(C)S(=O)(=O)c1ccc(F)cc1)[C@@H](C)CN([C@H](C)CO)S2(=O)=O`?
PAX8 inh HTS: 12; Env fusion inh: 0[16.7 µM]

What do the screens show for `CCOc1ccc(C(C(=O)NC2CCCCC2)N(C(=O)c2ccco2)c2ccc(-n3cnnn3)c(C)c2)cc1` (stereo not drawn)?
PfHsp90 set2: 1; Rtt109 Vps75: 7; Glyco luc inh: -1; Arr AP2 block: 100*; Arr AP2 CP1: -19; GST-FITC bead: -4

What do the screens show for `COC(=O)c1cn(CC(=O)N2CCOCC2)nn1`?
PAX8 inh HTS: 12; Env fusion inh: 19[16.7 µM]

Results for COc1ccc(CCCNC(=O)C2CCC(=O)N(Cc3ccccc3F)C2)cc1 (stereo not drawn) ?
PAX8 inh HTS: -37; PfHsp90 set2: -19; Rtt109 Vps75: -1; Glyco luc inh: 0; Env fusion inh: -4; Arr AP2 block: -7; Arr AP2 CP1: -13; GST-FITC bead: -2

Results for O=S(=O)(N[C@H]1CC[C@H](CCn2cc(-c3cccnc3)nn2)O[C@@H]1CO)c1ccccc1 ?
PAX8 inh HTS: -8; Env fusion inh: 9[16.7 µM]

What do the screens show for `CCC(=O)Nc1ccc2c(c1)OC[C@@H](C)N(Cc1cccnc1)C[C@@H](C)[C@@H](OC)CN(C)C2=O`?
PAX8 inh HTS: -3

How did COc1cccc(CN2[C@H](CO)[C@@H]3c4ccccc4N(C(=O)C4CC4)C[C@@H]32)c1 do in these assays?
PAX8 inh HTS: 9

How did Cc1ccc(C(=O)Nc2cc3c(cc2N2CCCCC2)n(C)c(=O)n3C)cc1 do in these assays?
PfHsp90 set2: -36; Rtt109 Vps75: 0; Glyco luc inh: 7; Arr AP2 block: -1; Arr AP2 CP1: 4; GST-FITC bead: 3

Results for COc1ccc(S(=O)(=O)N2CCOCC2)cc1NC(=O)c1cc(=O)[nH]c2ccccc12 ?
PAX8 inh HTS: 3; Rtt109 Vps75: 7; Glyco luc inh: -1; Arr AP2 block: -2; Arr AP2 CP1: -15; GST-FITC bead: -2

How did COc1ccc(CCN(Cc2cc3cccc(C)c3[nH]c2=O)C(=O)NC2CCCCC2)cc1OC do in these assays?
PAX8 inh HTS: 20; Rtt109 Vps75: 0; Glyco luc inh: -3; Env fusion inh: -44; Arr AP2 block: 9; Arr AP2 CP1: -2; GST-FITC bead: -5

What do the screens show for `CCOC(=O)N1CCN(S(=O)(=O)c2ccc(Cl)cc2)CC1`?
PAX8 inh HTS: 46; PfHsp90 set2: 7; Rtt109 Vps75: -8; Glyco luc inh: -2; Env fusion inh: 5; Arr AP2 block: 66*; Arr AP2 CP1: -5; GST-FITC bead: -6

What do the screens show for `CCc1ccc(C(=O)COC(=O)c2cc([N+](=O)[O-])ccc2NCCO)cc1`?
PAX8 inh HTS: -5; PfHsp90 set2: 21; Rtt109 Vps75: 2; Glyco luc inh: 2; Env fusion inh: 31; Arr AP2 block: 57*; Arr AP2 CP1: -2; GST-FITC bead: -7
